Source: PubChem (Johns Hopkins Ion Channel Center)
Only some compounds are listed: those with a hit (about 3.5% of all), similar ones and a draw of the others.
RGS4 inh = inhibitors of human RGS4 | HEK293 M3R/RGS4 inducible, Fluo-4 calcium flux; stronger effect = higher value; triggered by carbachol at its EC20 | B-score at 10 µM | actives 0.45% (n = 310,000);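 active = B-score, a plate-corrected calcium signal, over three deviations above library mean, with baseline fluorescence within five deviations of library mean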;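 note: RGS4 expression induced by doxycycline in cells with stable M3 receptor; B-score is computed from the integrated fluorescence ratio over baseline after carbachol; higher B-score means a larger calcium signal and so more RGS4 inhibition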
Target sequence (P49798 whole entry, looked up): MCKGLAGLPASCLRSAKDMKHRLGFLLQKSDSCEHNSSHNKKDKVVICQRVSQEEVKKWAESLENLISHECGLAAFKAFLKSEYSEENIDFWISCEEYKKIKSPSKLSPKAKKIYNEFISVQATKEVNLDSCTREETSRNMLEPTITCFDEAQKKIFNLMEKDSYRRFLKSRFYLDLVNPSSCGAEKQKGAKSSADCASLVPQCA
MrgX1 antag = antagonists of human MrgX1 receptor. Q96LB2. MRGX1-HEK293 calcium flux, Fluo-4, BAM8-22 antagonism; stronger effect = lower value. B-score at 10 µM. actives 1.3% (n = 310,000). AID 588676;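 active = calcium-response B-score plate-corrected more than 3 library SD below zero, starting fluorescence within 5 deviations, no agonist response on first addition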;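 note: peak minus trough fluorescence over baseline after final BAM8-22 challenge near maximal dose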
Target sequence (Q96LB2 whole entry, looked up): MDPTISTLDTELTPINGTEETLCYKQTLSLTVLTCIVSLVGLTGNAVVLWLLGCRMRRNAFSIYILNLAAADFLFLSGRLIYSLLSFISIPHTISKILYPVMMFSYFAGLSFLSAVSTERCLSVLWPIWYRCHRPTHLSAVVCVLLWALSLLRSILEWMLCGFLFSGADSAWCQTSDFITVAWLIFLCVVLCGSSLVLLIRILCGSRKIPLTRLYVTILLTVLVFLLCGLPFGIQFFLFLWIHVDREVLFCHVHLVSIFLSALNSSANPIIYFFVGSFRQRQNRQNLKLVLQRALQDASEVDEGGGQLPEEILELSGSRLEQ
MrgX1 PAM = human MrgX1 positive allosteric modulation, primary screen. actives 0.63% (n = 310,000). AID 588675. B-score at 10 µM. MrgX1-HEK293, Fluo-4 calcium flux, FDSS; stronger effect = higher value;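 active = plate-corrected calcium response at least 3 library SD above typical, normal starting fluorescence, not activating the receptor alone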;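 note: compound read alongside a low EC10 to EC30 dose of BAM8-22 agonist; peak minus trough fluorescence over baseline measured at the second addition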
MrgX1 ag = human MrgX1 receptor agonism, primary screen. Q96LB2. MrgX1-HEK293 cells, Fluo-4 calcium fluorescence, agonist mode; stronger effect = higher value. B-score at 10 µM. actives 0.44% (n = 310,000). AID 588627;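 active = calcium response B-score plate-corrected fluorescence ratio at least 3 library SD, with starting fluorescence B-score inside 5 SD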
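Test system: HEK293 cells stably expressing human MrgX1 receptor; Input: fifteen thousand cells per well; Dosing: compound delivered in addition one of three; Schedule: overnight seeding, then 1 h dark dye loading; Technique: Fluo-4 NW calcium fluorescence; Measure: B-scored fluorescence response ratio; Controls: positive and negative controls per plate.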
RGS4 pot = RGS4 potentiation or activation | B-score at 10 µM | AID 463111 | HEK293 M3R/inducible RGS4, carbachol calcium flux Fluo4; stronger effect = lower value | actives 0.92% (n = 310,000);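 active = B-score of the integrated calcium signal more than 4 SD below the library mean, with starting fluorescence not abnormally high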;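 note: negative B-score means reduced calcium response which marks RGS4 activation or potentiation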
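test system = M3R-expressing HEK293 line, RGS4 induced by doxycycline | probe or stimulus = carbachol at ECmax as muscarinic agonist stimulus | timing = dye loading 30 min 37 °C, buffer rest 30 min RT | signal = calcium dye Fluo4 fluorescence | evaluation = B score from integrated fluorescence ratio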
MrgX1 antag conf = confirmation of human MrgX1 receptor antagonists. shares compounds with MrgX1 antag. MrgX1-HEK293, BAM8-22 calcium flux, Fluo-4; stronger effect = lower value. remaining BAM8-22 calcium response % of control (stronger effect = lower value), % at 10 µM. actives 19% (n = 2,300). AID 602420;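 active = remaining agonist calcium response no higher than 100% minus 3 SD of agonist-only control wells, with starting fluorescence near control levels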;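 note: agonist BAM8-22 given at a near maximal EC90 to ECmax level; peak minus minimum fluorescence divided by baseline after agonist addition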
HEK293 Ca flux = counter-screen for MrgX1 antagonists: effect in parental HEK293 cells; shares compounds with MrgX1 antag; Fluo-4 calcium fluorescence, FDSS; fluorescence ratio F(max-min)/F0 at 10 µM; actives 2% (n = 4,000);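 active = duplicate-averaged calcium fluorescence ratio at least three times the standard deviation of buffer wells, a nonspecific response in parental cells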
HEK293 Ca counter = counter-screen for MrgX1 allosteric activators: effect in parental HEK293 cells | shares compounds with MrgX1 antag | parental HEK293 calcium flux, Fluo-4 fluorescence ratio; stronger effect = higher value | fluorescence ratio F(max-min)/F0 at 10 µM | actives 0.4% (n = 4,000) | AID 624114;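 active = calcium fluorescence ratio, averaged over duplicates, at least 3 SD of the buffer-well ratio, meaning a nonspecific response in receptor-free cells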;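 note: untransfected parental HEK293 lacking MrgX1 used as counterscreen for MrgX1 allosteric activators; fluorescence change taken during the second addition on a kinetic imager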
HEK293 Ca cntr2 = activity in parental HEK293 cells lacking MrgX1 receptor; shares compounds with MrgX1 antag; Fluo-4 calcium fluorescence (FDSS); stronger effect = higher value; fluorescence ratio F(max-min)/F0 at 10 µM; actives 8.7% (n = 4,000); AID 624115;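 active = calcium fluorescence ratio at least three times the spread of buffer wells, meaning a non-specific response in parental cells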
The depositor's hits bear a star; i = inactive; . = not tested or not shown.

SMILES	RGS4 inh	MrgX1 antag	MrgX1 PAM	MrgX1 ag	RGS4 pot	MrgX1 antag conf	HEK293 Ca flux	HEK293 Ca counter	HEK293 Ca cntr2
CC(=O)Nc1n[nH]c(-c2ccc(C)cc2)c1C	i	-5.4*	i	i	i	i	i	i	i
CC(=O)Nc1ccc(S(=O)(=O)Nc2cc(C)c(-n3nc4ccccc4n3)cc2O)cc1	i	-5.2*	i	i	i	i	i	i	i
CC1CN(C(=O)CS(=O)(=O)Cc2ccc(Cl)cc2)CC(C)O1 (stereo unspecified)	i	-4.8*	i	i	i	i	i	i	i
O=C(Nc1ccccc1Cl)C1CCCN(S(=O)(=O)c2ccc(-n3cnnn3)cc2)C1 (stereo unspecified)	i	i	i	i	i	.	.	.	.
COc1ccc2c(Cl)c(C(=O)N/N=C/c3ccc4c(c3)OCO4)sc2c1	i	i	i	i	i	.	.	.	.
CC(NC(=O)COC(=O)CCc1nc(=O)c2ccccc2n1C)c1ccccc1 (stereo unspecified)	i	i	i	i	i	.	.	.	.
O=C1Cc2ccccc2C(=O)N1c1cccc(Cl)c1	i	i	i	i	i	.	.	.	.
CCOC(=O)N1CCN(C(=O)CCN2C(=O)COc3ccc(C)cc32)CC1	i	-6*	i	i	i	i	i	i	i
COc1ccc(C(=O)N=C2SC3CS(=O)(=O)CC3N2c2ccc(C(C)=O)cc2)cc1 (stereo unspecified)	i	i	i	i	i	.	.	.	.
Clc1ccc(-c2cc(CN3CCOCC3)no2)cc1	i	i	i	i	i	.	.	.	.
Cc1cc(S(=O)(=O)Nc2ccc(C(=O)N3CCN(c4ccccc4O)CC3)cc2)ccc1F	i	-4.7*	i	i	i	82%*	i	i	i
CCOC(=O)c1cnc2ccccc2c1Nc1ccc2c(c1)OCCO2	i	-5.5*	i	i	i	i	i	i	i
CN1CCCN(c2ncnc3scc(-c4ccc(F)cc4)c23)CC1	i	i	i	i	i	.	.	.	.
O=C(Cn1ccc([N+](=O)[O-])n1)NCc1cccnc1	i	i	i	i	i	.	.	.	.
CCOC(=O)c1cc2c3ccccc3n(CC)c2nc1N	i	-5.8*	i	i	i	i	i	i	i
Cc1ccc(CN2C3CCCC2CC(NC(=O)c2ccc(F)cc2)C3)cc1 (stereo unspecified)	i	i	i	i	i	.	.	.	.
FC(F)Oc1ccc(NC(=S)NCc2cccnc2)cc1	i	-6.2*	i	i	i	83%*	i	i	i
O=C(CC1C(=O)NC2CCCCC2N1C(=O)c1ccc(F)cc1)Nc1ccccc1 (stereo unspecified)	i	-4.8*	i	i	i	i	i	i	i
COc1ccc(S(=O)(=O)NCC2CCCN(C(=O)CCC(F)(F)F)C2)cc1 (stereo unspecified)	i	i	i	i	i	.	.	.	.
CCOC(=O)c1sc(NC(=O)CSc2nc(C)cc(C)c2C#N)c(C#N)c1C	i	-7.3*	i	i	i	i	i	i	i
Clc1ccc(C(c2nnnn2C2CCCCC2)N(Cc2cccnc2)Cc2ccco2)cc1 (stereo unspecified)	i	.	.	.	i	.	.	.	.
Cn1c(=O)[nH]c(=O)c2c1nc(N1CCN(CCO)CC1)n2Cc1ccccc1	i	i	i	i	i	.	.	.	.
CCCCn1cnc2c(c(-c3ccccc3)c(-c3ccccc3)n2Cc2ccco2)c1=N	i	-14*	i	i	i	i	i	i	i
COc1ccc(CCN2C(=S)N(c3ccccc3)C(=O)C2CC(=O)O)cc1OC (stereo unspecified)	i	i	i	i	i	.	.	.	.
O=C(Nc1cccc(Br)c1)c1ccc(Cl)c(S(=O)(=O)N2CCOCC2)c1	i	-4.7*	i	i	i	80%*	i	i	i
SMILES	RGS4 inh	MrgX1 antag	MrgX1 PAM	MrgX1 ag	RGS4 pot	MrgX1 antag conf	HEK293 Ca flux	HEK293 Ca counter	HEK293 Ca cntr2
Cn1c(=O)c2c(nc(N3CCCCCC3)n2CC(O)COc2ccccc2)n(C)c1=O (stereo unspecified)	i	i	i	i	i	.	.	.	.
Cc1cc(NC(=O)CSc2nc3c(c(-c4cccnc4)c2C#N)CCC3)no1	i	-5.3*	i	i	i	i	i	i	i
CN(C(=O)COC(=O)c1cccc(S(=O)(=O)N2CCCCC2)c1)C1CCS(=O)(=O)C1 (stereo unspecified)	i	-6*	i	i	i	i	i	i	i
Cc1cc(C(=O)N2CCCc3ccccc32)ccc1[N+](=O)[O-]	i	i	i	i	i	.	.	.	.
O=C(N/N=C/c1ccc(OC(=O)c2ccco2)cc1)c1ccc[n+]([O-])c1	i	i	i	i	i	.	.	.	.
CC(C)Nc1ncnc2c1cnn2-c1ccccc1	i	-4.9*	i	i	i	i	i	i	i
O=C(NCCS(=O)(=O)NC1CCCC1)c1ccc(F)cc1	i	-4.9*	i	i	i	i	i	i	i
CCOC(=O)c1c(-c2ccc(OC)cc2)oc2cc(Br)c(O)cc12	i	i	i	i	i	.	.	.	.
CCOc1ccc2c(c1)C(NC(C)=O)C(=O)N2CCN1CCOCC1 (stereo unspecified)	i	-12*	i	i	i	i	i	i	i
CCn1c2ccccc2c2cc(CN3CCN(S(=O)(=O)Cc4ccccc4)CC3)ccc21	i	-8.1*	i	i	i	80%*	i	i	i
CCOC(=O)c1c(C)[nH]c(C(=O)COC(=O)CNC(=O)c2ccc(Cl)cc2Cl)c1C	i	i	i	i	i	.	.	.	.
CC1CCc2sc(C(=O)OCC(=O)NCc3ccc(F)cc3)cc2C1 (stereo unspecified)	i	-21*	i	i	i	i	i	i	i
COc1ccc2c(c1OC)C(=O)OC2Nc1ccccc1S(=O)(=O)C(F)F (stereo unspecified)	i	-4.7*	i	i	i	i	i	i	i
CCN(C(=O)c1c(-c2ccccc2)noc1C)c1ccccc1	i	-4.6*	i	i	i	i	i	i	i
COC(=O)CNC(=S)NC(=O)c1ccc(C(C)(C)C)cc1	i	i	i	i	i	.	.	.	.
